The values below come from article PMC8247525 (Diabetes Care, 2021).

Starred links: 1 amine or outer side, 2 acyl side, 3 side chain; linkers in the order of their positions; H or OH if unused. Groups on a side chain read outwards from the residue. No end group written: not given here. *: point of attachment. γGlu = O=C(O)[C@H](CCC(=O)[*:2])N[*:1]; Palmitoyl = CCCCCCCCCCCCCCCC(=O)*

In series [1] the test system is participants with overweight or obesity and type 2 diabetes. Description: Phase 2b study: anti-drug antibodies and exposure. Type of series: in vivo, human. The method, boiled down:
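Dosing started at 100 µg and rose weekly by 100 µg. Anti-drug antibodies, a secondary end point, were measured in all treated participants by a high-sensitivity assay. Titers were split at 80 and related to trough drug concentrations.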

Series [2] shares this test system. Briefly: Phase 2b study: safety. Type of series: in vivo, human.
Series [3] shares this test system. Briefly: Phase 2b study: hepatic parameters. The format is in vivo, human. Particulars: LS mean (95% CI); for Percent change from baseline in GGT levels: after 54 weeks, ad hoc.
For series [4] the test system is unchanged. Description: Phase 2b study: body weight. Particulars: for Percent change in body weight from baseline to week 14: LS mean (95% CI), ANCOVA, LOCF; for Weight loss, placebo-adjusted change from baseline: week 54. Type of series: in vivo, human.
Series [5] shares this test system. Briefly: Phase 2b study: glycemic control. The format is in vivo, human. Particulars: on metformin, LS mean (95% CI), ANCOVA, LOCF.
For series [6] the following is noted: cited from earlier work; for Reduction of mean body weight: head-to-head phase 2 trial of semaglutide with liraglutide.
The mark [7] stands for this setting: cotadutide 300 µg s.c. once daily.
Where [8] appears, read: cotadutide 100 µg s.c. once daily.
The mark [9] stands for this setting: cotadutide 200 µg s.c. once daily.
Setting [10] is: liraglutide 1.8 mg s.c. once daily.

For Cotadutide, in series [1] (cotadutide-treated participants, all doses, high-sensitivity assay), the “Anti-drug antibody (ADA) incidence” value was 60.8%. In addition, in series [1] (cotadutide, trough concentrations higher at titer >80), the “Impact of ADA titer above 80 on pharmacokinetics, relative to population average” value is given as “approximately twofold”. Further, in series [2] (all tested doses of cotadutide, all P = 0.001 to P = 0.006), the “Pulse rate versus placebo” value is “Increases in pulse rates”. In series [2] (setting [7]), the Systolic blood pressure entry is “reduction in systolic blood pressure”. In addition, the Rate pressure product entry in series [2] (cotadutide treatment, ad hoc) is on record as “no notable changes in rate pressure product”. The “Percent change in fatty liver index, change from baseline” value was “–8.08 [–10.62, –5.54] %” in series [3] (setting [8]); “–6.73 [–8.29, –5.17] %” in series [3] (setting [9]); “–8.18 [–9.79, –6.57] %” in series [3] (setting [7]). In addition, the “Percent change from baseline in GGT levels” value is “–10.54 [–26.75, 5.68] %” in series [3] (setting [8]) and “–12.17 [–22.45, –1.90] %” in series [3] (setting [7]). Further, the “Percent change in body weight from baseline to week 14” value in series [4] (setting [8]) is “–2.98 [–3.87, –2.09] %”; in series [4] (setting [9]), “–3.67 [–4.22, –3.13] %”; in series [4] (setting [7]), “–5.01 [–5.57, –4.45] %”. Moreover, in series [4] (setting [7]), the “Weight loss, placebo-adjusted change from baseline” value is recorded as “–4.34%”. For the same substance, the “Change from baseline to week 14 in HbA1c levels” value in series [5] (setting [8]) was “–1.11 [–1.30, –0.93]”; in series [5] (setting [9]) it was “–1.32 [–1.44, –1.21]”; in series [5] (setting [7]), “–1.26 [–1.38, –1.14]”.

As to “Liraglutide: GLP-1 receptor monoagonist, open-label active comparator 1.8 mg (HAEGTFTSDVSSYLEGQAAK([γGlu-Palmitoyl])EFIAWLVRGRG; chains of the INN, looked up) [reference compound]”, the “Reduction of mean body weight” value in series [6] is 7.8%. The “Reduction of body weight” value in series [6] (phase 2 and phase 3 clinical trials) was 6–8%. In addition, the “Percent change from baseline in GGT levels” value in series [3] (setting [10]) was “–10.54 [–24.41, 3.33] %”. In series [4] (liraglutide 1.8 mg s.c. once daily, open-label), the “Percent change in body weight from baseline to week 14” value was “–3.44 [–4.20, –2.68] %”. The “Weight loss, placebo-adjusted change from baseline” value in series [4] (setting [10]) is given as “–2.65%”.

Consider semaglutide, for which the “Reduction of mean body weight” value in series [6] is given as 6.0–13.8%.
